From ChEMBL document CHEMBL2016475, “Discovery of small molecule HIV-1 integrase dimerization inhibitors” (Bioorg Med Chem Lett, 2012)
Calls of active or inactive are those of the source. The rule behind the calls is not given here.

target: Human immunodeficiency virus type 1 integrase (Human immunodeficiency virus 1) (UniProt Q7ZJM1); experiment: Inhibition of GST-tagged HIV1 integrase and C-terminal His6-tagged HIV1 integrase dimerization at 100 uM after 3 hrs by AlphaScreen-based dimerization assay
Procedure, shortened: (§1)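 AlphaScreen proximity assay. GST-tagged HIV-1 IN is mixed with His6-tagged IN and incubated so monomers exchange between pre-existing dimers, giving a steady-state mix of homo- and GST/His6 heterodimers. Photon counts are normalized to DMSO and blank controls and expressed as normalized signal (%). Dose–response curves give the IC50, and single-concentration tests give percent inhibition.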

Sequence of Human immunodeficiency virus type 1 integrase (Human immunodeficiency virus 1) (Q7ZJM1 as listed by the source): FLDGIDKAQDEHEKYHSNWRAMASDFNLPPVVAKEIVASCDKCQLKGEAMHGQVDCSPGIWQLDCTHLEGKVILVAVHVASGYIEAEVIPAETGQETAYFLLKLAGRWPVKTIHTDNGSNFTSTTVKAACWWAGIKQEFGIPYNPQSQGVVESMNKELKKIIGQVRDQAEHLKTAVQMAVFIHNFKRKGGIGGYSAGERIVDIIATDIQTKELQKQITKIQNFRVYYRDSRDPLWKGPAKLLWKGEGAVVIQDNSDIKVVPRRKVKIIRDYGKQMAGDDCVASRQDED

inhibition	SMILES
50%	COc1ccc(CNC(=O)C/C(C)=N/NC(=O)c2cc3ccccc3cc2O)cc1
inactive	C/C(CC(=O)Nc1ccc(Cl)c(Cl)c1)=N\NC(=O)c1cc2ccccc2cc1O
30%	O=C(N/N=C/c1ccc(Sc2ccccn2)o1)c1cc2ccccc2cc1O
54%	C/C(CC(=O)Nc1ccc(OCc2ccccc2)cc1)=N\NC(=O)c1cc2ccccc2cc1O
83%	COc1ccc(CCNC(=O)C/C(C)=N/NC(=O)c2cc3ccccc3cc2O)cc1OC
inactive	O=C(NCCNC(=O)c1cc2ccccc2cc1O)c1cc2ccccc2cc1O
49%	O=C(N/N=C/c1ccc(-c2ccc(Cl)cc2Cl)o1)c1cc2ccccc2cc1O
inactive	O=C(Nc1cccc(-c2cnc3ccccc3n2)c1)c1cc2ccccc2cc1O

Second part, the compound before the results:

SMILES	inhibition
COc1ccc(/C=C/C(=O)Nc2ncc(Cc3cccc(C)c3)s2)cc1	inactive
CCn1c2ccccc2c2cc(NC(=O)/C=C(\C)NNC(=O)Cc3cccc4ccccc34)ccc21	inactive
O=C(CNc1ccc2ccccc2c1)N/N=C/c1ccc(-c2ccc(Cl)cc2)o1	49%
O=C(NCCNC(=O)c1nc2ccccc2c(=O)[nH]1)c1ccc2ccccc2n1	inactive
C[C@H](Oc1ccc2c(c1)CCC2)C(=O)NNC(=O)Nc1cccc([N+](=O)[O-])c1	inactive
O=C(NCCNC(=O)c1cc2ccccc2o1)c1nc2ccccc2c(=O)[nH]1	inactive
Cc1ccc(C2(O)CCN(CCNC(=O)Cc3cccc(C)c3)CC2)cc1	inactive
CC(CCc1ccccc1)NC(=O)c1ccc(NC(=O)C2COc3ccccc3O2)cc1 (stereo not drawn)	14%
Cc1ccc(C(=O)CCC(=O)Nc2nc3c(s2)CCc2c-3cnn2C)cc1C	13%
COc1cccc2[nH]c(C(=O)NCCCC(=O)Nc3ccc4c(c3)OCCO4)cc12	50%
COc1cccc(-c2nc(C)c(C(=O)Nc3cc(C)ccc3O)s2)c1	32%
COc1ccc(C(=O)N/N=C(\C)CC(=O)NCc2ccccc2)cc1OC	inactive
COc1cccc2[nH]c(C(=O)NCCC(=O)Nc3nc4ccccc4s3)cc12	inactive
COc1ccc(OC)c2[nH]c(C(=O)NCCCC(=O)Nc3ccc4c(c3)OCCO4)cc12	58%
CCc1ccc(O)c(NC(=S)NC(=O)COc2cc(C)c(Cl)c(C)c2)c1	23%
COc1ccc(OC)c2[nH]c(C(=O)NCCC(=O)NCCc3c[nH]c4ccccc34)cc12	73%
Cc1cc(C)cc(OCC(=O)NNC(=O)c2ccc3ccccc3c2O)c1	inactive

target: T1, Human immunodeficiency virus type 1 integrase (Human immunodeficiency virus 1, UniProt Q7ZJM1); experiment: Inhibition of HIV1 integrase using oligodeoxynucleotide as substrate after 1 hr by ELISA
T1 sequence (Q7ZJM1 whole entry): as the sequence (Q7ZJM1 as listed by the source) above

IC50 [µM]	SMILES
79	COc1ccc(CCNC(=O)C/C(C)=N/NC(=O)c2cc3ccccc3cc2O)cc1OC

target: T1, Human immunodeficiency virus type 1 integrase; experiment: Inhibition of GST-tagged HIV1 integrase and C-terminal His6-tagged HIV1 integrase dimerization after 3 hrs by AlphaScreen-based dimerization assay; procedure, shortened: as §1

IC50 [µM]	SMILES
128	COc1ccc(CNC(=O)C/C(C)=N/NC(=O)c2cc3ccccc3cc2O)cc1
38.4	COc1ccc(CCNC(=O)C/C(C)=N/NC(=O)c2cc3ccccc3cc2O)cc1OC
